Results published in ChEMBL document CHEMBL1148104, “New sugar-mimic alkaloids from the pods of Angylocalyx pynaertii” (J Nat Prod, 2002).
pIC50, pKi: −log10 of the molar value. Each block holds one compound with its values, some of them ahead of it.

Columns and labels:
Uncharacterized protein = biological target: T1, Uncharacterized protein (Sus scrofa, UniProt I3LIR5); assay: Inhibition of pig kidney trehalase assessed as p-nitrophenol release by spectrophotometrically
T1 sequence (I3LIR5 whole entry): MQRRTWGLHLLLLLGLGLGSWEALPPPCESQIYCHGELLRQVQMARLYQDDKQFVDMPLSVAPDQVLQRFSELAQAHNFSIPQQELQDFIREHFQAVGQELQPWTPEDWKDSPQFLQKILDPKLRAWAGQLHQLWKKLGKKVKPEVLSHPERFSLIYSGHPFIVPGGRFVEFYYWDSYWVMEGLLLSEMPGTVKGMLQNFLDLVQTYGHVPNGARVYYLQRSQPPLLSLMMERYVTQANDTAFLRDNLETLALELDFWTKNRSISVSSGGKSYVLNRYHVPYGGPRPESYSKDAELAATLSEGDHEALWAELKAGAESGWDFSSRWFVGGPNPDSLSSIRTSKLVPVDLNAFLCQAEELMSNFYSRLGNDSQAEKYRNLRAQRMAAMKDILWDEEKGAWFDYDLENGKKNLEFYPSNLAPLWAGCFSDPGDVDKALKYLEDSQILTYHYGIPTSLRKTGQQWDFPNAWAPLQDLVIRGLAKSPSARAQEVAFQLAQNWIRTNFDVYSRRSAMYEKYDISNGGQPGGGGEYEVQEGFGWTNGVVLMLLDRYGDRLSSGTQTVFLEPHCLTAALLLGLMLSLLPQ

[1] = biological target: Alpha-glucosidase MAL62 (Saccharomyces cerevisiae) (UniProt P07265); assay: Inhibition of yeast maltase alpha-glucosidase assessed as glucose release at 1000 uM by Glucose B-test
Sequence of Alpha-glucosidase MAL62 (Saccharomyces cerevisiae) (P07265 whole entry): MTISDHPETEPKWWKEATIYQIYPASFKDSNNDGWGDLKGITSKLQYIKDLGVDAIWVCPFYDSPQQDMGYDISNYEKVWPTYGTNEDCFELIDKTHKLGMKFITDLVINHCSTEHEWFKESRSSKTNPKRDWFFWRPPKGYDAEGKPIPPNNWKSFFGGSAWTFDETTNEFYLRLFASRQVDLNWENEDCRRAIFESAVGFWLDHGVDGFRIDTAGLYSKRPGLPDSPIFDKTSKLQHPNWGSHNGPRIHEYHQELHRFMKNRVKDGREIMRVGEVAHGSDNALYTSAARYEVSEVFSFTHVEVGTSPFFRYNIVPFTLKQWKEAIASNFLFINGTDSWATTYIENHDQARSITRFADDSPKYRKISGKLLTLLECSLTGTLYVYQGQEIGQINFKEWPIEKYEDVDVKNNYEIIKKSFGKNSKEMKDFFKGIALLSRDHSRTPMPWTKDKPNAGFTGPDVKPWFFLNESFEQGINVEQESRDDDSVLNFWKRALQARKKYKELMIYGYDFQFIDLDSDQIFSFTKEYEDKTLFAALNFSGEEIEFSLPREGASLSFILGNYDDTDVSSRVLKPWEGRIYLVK

Saccharomyces cerevisiae [2] = assay: Inhibition of yeast isomaltase alpha-glucosidase assessed as glucose release at 1000 uM by Glucose B-test
Oryza sativa = assay: Inhibition of rice alpha-glucosidase assessed as glucose release at 1000 uM by Glucose B-test
Outline: (§1)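 Disaccharide substrate suited to each enzyme, at that enzyme's optimum pH. Released D-glucose was measured colorimetrically with the Glucose B-test.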

[3] = Inhibition of yeast alpha-glucosidase assessed as p-nitrophenol release by spectrophotometrically; design: species or system Saccharomyces cerevisiae
Outline: (§2)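 Assayed with the appropriate p-nitrophenyl glycoside substrate at each enzyme's optimum pH.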

[4] = biological target: Lysosomal alpha-glucosidase (Rattus norvegicus) (UniProt Q6P7A9); assay: Inhibition of rat intestinal maltase assessed as glucose release at 1000 uM by Glucose B-test
Sequence of Lysosomal alpha-glucosidase (Rattus norvegicus) (Q6P7A9 whole entry): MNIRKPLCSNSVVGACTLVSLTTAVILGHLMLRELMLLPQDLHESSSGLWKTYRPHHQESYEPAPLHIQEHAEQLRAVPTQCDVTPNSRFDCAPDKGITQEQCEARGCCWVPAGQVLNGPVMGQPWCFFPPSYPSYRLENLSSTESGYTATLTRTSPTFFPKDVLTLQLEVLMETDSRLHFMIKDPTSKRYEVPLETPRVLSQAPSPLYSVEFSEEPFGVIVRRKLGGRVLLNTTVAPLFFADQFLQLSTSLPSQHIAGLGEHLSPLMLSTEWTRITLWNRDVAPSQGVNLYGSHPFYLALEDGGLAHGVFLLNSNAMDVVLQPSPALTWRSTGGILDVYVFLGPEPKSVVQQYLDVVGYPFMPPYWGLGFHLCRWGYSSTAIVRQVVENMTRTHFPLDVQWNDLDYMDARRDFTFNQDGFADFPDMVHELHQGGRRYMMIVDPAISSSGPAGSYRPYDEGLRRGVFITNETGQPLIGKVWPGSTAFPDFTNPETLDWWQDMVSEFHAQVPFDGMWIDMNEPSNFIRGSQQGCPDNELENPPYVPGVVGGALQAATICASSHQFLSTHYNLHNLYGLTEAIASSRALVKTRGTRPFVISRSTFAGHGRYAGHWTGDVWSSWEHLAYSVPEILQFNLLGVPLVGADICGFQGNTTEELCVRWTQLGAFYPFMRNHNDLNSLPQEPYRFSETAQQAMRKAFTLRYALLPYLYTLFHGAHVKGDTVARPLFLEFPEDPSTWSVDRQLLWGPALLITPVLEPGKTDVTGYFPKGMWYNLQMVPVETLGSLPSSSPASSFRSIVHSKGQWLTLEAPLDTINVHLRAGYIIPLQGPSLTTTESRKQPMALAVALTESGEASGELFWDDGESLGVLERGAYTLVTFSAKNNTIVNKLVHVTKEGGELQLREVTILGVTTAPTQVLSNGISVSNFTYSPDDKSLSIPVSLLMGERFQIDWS
Outline: (§3)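 Enzyme source was brush border membranes prepared from rat small intestine. Maltase, sucrase and isomaltase activities were read with the matching disaccharide substrate at each enzyme's optimum pH, and liberated D-glucose was quantified colorimetrically by Glucose B-test.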

[5] = biological target: Sucrase-isomaltase, intestinal (Rattus norvegicus) (UniProt P23739); assay: Inhibition of rat intestinal sucrase assessed as glucose release at 1000 uM by Glucose B-test; outline: as §3
Sequence of Sucrase-isomaltase, intestinal (Rattus norvegicus) (P23739 1-1013 limits assumed): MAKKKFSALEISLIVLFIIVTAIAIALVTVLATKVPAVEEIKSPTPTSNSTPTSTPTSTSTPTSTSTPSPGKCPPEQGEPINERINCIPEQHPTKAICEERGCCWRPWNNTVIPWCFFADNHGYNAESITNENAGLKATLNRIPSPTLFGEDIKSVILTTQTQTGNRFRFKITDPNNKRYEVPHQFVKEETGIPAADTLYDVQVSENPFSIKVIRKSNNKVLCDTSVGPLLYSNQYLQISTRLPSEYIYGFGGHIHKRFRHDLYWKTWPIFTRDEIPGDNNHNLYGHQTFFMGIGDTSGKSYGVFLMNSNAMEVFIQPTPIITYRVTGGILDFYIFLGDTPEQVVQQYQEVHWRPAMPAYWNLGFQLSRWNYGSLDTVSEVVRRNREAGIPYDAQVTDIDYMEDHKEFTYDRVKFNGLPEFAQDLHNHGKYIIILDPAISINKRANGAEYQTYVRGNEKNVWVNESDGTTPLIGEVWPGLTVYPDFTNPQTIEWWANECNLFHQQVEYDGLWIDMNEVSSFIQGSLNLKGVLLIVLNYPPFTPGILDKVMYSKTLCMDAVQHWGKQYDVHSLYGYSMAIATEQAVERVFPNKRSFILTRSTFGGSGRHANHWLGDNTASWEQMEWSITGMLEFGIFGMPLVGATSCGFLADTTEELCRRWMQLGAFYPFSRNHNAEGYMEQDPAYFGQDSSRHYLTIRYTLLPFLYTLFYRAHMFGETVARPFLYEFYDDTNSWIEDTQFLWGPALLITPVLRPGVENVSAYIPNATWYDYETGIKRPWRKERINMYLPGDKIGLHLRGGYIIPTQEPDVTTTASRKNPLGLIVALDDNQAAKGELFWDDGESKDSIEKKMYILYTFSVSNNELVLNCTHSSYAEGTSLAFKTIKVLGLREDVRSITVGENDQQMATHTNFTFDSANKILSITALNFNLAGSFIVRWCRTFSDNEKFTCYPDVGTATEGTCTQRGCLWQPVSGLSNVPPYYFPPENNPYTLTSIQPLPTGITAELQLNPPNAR
Sequence of Sucrase-isomaltase, intestinal (Rattus norvegicus) (P23739 1014-1841 limits assumed): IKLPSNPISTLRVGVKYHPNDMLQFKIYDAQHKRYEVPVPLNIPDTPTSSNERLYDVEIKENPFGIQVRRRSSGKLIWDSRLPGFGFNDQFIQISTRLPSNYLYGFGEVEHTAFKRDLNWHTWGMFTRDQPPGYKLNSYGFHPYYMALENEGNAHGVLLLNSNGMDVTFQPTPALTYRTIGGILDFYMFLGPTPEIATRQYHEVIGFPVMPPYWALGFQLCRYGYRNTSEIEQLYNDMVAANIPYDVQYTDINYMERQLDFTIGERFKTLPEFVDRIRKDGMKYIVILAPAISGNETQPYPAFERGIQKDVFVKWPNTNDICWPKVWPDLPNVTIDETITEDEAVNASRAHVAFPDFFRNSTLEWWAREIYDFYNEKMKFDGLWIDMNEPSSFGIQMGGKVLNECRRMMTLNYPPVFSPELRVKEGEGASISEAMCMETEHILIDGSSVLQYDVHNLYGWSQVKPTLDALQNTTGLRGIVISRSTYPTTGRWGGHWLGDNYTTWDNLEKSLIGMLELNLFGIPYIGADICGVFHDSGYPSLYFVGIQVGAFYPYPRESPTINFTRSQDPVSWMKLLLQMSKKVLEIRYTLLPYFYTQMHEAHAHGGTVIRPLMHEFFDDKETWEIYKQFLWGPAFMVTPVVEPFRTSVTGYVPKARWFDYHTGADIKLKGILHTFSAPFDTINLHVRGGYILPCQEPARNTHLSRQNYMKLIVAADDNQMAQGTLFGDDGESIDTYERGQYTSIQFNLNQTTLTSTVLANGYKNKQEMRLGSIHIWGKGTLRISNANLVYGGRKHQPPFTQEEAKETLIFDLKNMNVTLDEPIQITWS

[6] = biological target: Sucrase-isomaltase, intestinal (Rattus norvegicus) (UniProt P23739); assay: Inhibition of rat intestinal isomaltase assessed as glucose release at 1000 uM by Glucose B-test; outline: as §3
Rattus norvegicus = organism: Rattus norvegicus; assay: Inhibition of rat epididymis alpha-mannosidase assessed as p-nitrophenol release at 1000 uM by spectrophotometrically
Beta-mannosidase = biological target: T2, Beta-mannosidase (Rattus norvegicus, UniProt Q4FZV0); assay: Inhibition of rat epididymis beta-mannosidase assessed as p-nitrophenol release by spectrophotometrically
T2 sequence (Q4FZV0 whole entry): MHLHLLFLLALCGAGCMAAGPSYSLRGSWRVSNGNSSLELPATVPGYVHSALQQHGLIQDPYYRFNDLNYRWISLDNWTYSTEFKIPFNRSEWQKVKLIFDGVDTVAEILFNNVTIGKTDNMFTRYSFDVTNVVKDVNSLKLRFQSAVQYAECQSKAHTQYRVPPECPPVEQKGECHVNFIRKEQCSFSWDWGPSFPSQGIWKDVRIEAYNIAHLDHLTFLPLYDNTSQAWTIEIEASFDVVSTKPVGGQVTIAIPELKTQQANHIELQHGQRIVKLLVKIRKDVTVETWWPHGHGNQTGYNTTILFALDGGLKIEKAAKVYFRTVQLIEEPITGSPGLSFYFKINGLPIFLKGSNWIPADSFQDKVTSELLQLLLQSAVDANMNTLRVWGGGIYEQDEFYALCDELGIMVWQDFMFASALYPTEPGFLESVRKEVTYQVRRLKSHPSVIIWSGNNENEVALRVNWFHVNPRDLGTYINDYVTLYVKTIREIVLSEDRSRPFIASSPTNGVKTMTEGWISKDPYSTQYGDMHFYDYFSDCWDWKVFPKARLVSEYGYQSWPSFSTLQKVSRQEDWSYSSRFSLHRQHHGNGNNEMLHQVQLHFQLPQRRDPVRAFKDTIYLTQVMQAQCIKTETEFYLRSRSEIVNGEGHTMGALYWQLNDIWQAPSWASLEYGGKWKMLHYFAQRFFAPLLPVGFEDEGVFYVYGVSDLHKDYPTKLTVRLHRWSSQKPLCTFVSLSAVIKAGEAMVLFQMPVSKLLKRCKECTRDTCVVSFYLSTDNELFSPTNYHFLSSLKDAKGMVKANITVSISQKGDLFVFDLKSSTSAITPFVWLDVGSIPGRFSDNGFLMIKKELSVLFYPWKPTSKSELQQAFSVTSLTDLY

[7] = biological target: Alpha-galactosidase (Coffea arabica) (UniProt Q42656); assay: Inhibition of coffee bean alpha-galactosidase assessed as p-nitrophenol release at 1000 uM by spectrophotometrically; outline: as §2
Sequence of Alpha-galactosidase (Coffea arabica) (Q42656 16-378 limits assumed): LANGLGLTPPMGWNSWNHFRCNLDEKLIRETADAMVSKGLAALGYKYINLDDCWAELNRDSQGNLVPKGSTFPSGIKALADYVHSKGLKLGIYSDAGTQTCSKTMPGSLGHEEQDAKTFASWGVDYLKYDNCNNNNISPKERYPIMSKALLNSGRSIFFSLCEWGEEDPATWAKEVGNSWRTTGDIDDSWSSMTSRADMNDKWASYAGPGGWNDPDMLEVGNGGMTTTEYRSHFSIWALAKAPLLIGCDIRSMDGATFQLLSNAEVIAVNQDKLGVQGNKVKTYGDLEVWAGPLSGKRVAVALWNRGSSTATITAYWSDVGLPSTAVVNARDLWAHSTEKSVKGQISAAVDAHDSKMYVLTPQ

Beta-galactosidase = biological target: T3, Beta-galactosidase (Bos taurus, UniProt Q58D55); assay: Inhibition of bovine liver beta-galactosidase assessed as p-nitrophenol release by spectrophotometrically; outline: as §2
T3 sequence (Q58D55 whole entry): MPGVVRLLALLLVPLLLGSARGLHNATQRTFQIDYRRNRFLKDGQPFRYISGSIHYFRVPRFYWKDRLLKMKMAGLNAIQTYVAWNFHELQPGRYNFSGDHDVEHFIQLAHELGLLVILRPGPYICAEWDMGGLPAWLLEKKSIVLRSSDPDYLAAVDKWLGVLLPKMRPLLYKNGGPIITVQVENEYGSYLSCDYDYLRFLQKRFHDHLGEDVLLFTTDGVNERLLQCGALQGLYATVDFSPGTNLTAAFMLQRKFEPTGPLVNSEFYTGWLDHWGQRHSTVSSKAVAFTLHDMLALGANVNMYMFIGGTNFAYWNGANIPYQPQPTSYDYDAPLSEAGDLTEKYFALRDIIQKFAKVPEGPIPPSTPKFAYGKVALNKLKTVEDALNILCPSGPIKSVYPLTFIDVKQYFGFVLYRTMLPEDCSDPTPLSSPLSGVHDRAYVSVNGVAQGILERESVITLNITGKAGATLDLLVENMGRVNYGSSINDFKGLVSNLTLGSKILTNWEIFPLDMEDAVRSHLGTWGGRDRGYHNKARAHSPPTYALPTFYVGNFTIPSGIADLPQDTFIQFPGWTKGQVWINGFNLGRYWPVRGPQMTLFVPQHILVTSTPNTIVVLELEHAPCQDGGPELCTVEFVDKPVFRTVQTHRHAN

[8] = biological target: T4, Tissue alpha-L-fucosidase (Bos taurus, UniProt Q2KIM0); assay: Inhibition of bovine epididymis alpha-L-fucosidase assessed as p-nitrophenol release by spectrophotometrically; outline: as §2
T4 sequence (Q2KIM0 whole entry): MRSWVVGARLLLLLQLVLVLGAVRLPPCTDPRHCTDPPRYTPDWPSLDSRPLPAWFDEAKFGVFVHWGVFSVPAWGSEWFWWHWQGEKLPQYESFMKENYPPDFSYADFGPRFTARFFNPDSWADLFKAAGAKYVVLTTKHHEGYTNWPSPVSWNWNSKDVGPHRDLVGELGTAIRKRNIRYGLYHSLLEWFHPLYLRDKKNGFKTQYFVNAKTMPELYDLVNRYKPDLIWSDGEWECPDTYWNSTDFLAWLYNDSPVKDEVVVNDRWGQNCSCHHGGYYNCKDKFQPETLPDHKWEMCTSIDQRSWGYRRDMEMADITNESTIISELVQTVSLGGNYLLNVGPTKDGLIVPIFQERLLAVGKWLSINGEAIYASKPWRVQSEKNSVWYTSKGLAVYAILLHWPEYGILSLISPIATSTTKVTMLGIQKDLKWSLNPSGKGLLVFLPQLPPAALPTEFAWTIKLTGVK

[9] = Inhibition of Aspergillus niger amyloglucosidase assessed as glucose release by Glucose B-test; outline: as §1
[10] = Inhibition of rice alpha-glucosidase assessed as glucose release by Glucose B-test; design: species or system Oryza sativa; outline: as §1
[11] = biological target: T5, Tissue alpha-L-fucosidase (Bos taurus) (UniProt Q2KIM0); assay: Inhibition of bovine epididymis alpha-L-fucosidase assessed as p-nitrophenol release at 1000 uM by spectrophotometrically; outline: as §2
T5 sequence (whole entry): T4 sequence (Q2KIM0 whole entry)

Alpha-glucosidase MAL62 = Alpha-glucosidase MAL62 (Saccharomyces cerevisiae, UniProt P07265); assay: Inhibition of yeast maltase alpha-glucosidase assessed as glucose release by Glucose B-test
Sequence of Alpha-glucosidase MAL62 (P07265 whole entry): as the sequence (P07265 whole entry) above

[12] = biological target: T6, Uncharacterized protein (Sus scrofa) (UniProt I3LIR5); assay: Inhibition of pig kidney trehalase assessed as p-nitrophenol release at 1000 uM by spectrophotometrically
T6 sequence (whole entry): T1 sequence (I3LIR5 whole entry)

[13] = Inhibition of yeast isomaltase alpha-glucosidase assessed as glucose release by Glucose B-test
Saccharomyces cerevisiae [14] = assay: Inhibition of yeast alpha-glucosidase assessed as p-nitrophenol release at 1000 uM by spectrophotometrically; outline: as §2
[15] = biological target: T7, Beta-mannosidase (Rattus norvegicus) (UniProt Q4FZV0); assay: Inhibition of rat epididymis beta-mannosidase assessed as p-nitrophenol release at 1000 uM by spectrophotometrically
T7 sequence (whole entry): T2 sequence (Q4FZV0 whole entry)

[16] = biological target: T8, Beta-galactosidase (Bos taurus) (UniProt Q58D55); assay: Inhibition of bovine liver beta-galactosidase assessed as p-nitrophenol release at 1000 uM by spectrophotometrically; outline: as §2
T8 sequence (whole entry): T3 sequence (Q58D55 whole entry)

Aspergillus niger = assay: Inhibition of Aspergillus niger amyloglucosidase assessed as glucose release at 1000 uM by Glucose B-test; outline: as §1

- pIC50 (Uncharacterized protein): 3.15
- inhibition [1]: < 50%
- inhibition (Saccharomyces cerevisiae [2]): < 50%
Structure (SMILES): OCCN1C[C@H](O)[C@@H](O)[C@H](O)[C@H]1CO [MIGLITOL]

- inhibition (Oryza sativa): < 50%
- pIC50 [3]: 3.57
- inhibition [4]: < 50%
- inhibition [5]: < 50%
- inhibition [6]: < 50%
- inhibition (Rattus norvegicus): < 50%
- pIC50 (Beta-mannosidase): 4.03
- inhibition [7]: < 50%
- pIC50 (Beta-galactosidase): 4.52
- pIC50 [8]: 3.82
- pIC50 [9]: 3.80
Structure (SMILES): C[C@H]1N[C@H](CO)[C@@H](O)[C@@H]1O

- pKi [8]: 8.28
Structure (SMILES): C[C@@H]1N[C@H](CO)[C@@H](O)[C@H](O)[C@@H]1O

- pIC50 [10]: 3.00
- pIC50 [3]: 3.64
- inhibition [4]: < 50%
- inhibition (Rattus norvegicus): < 50%
- pIC50 (Beta-mannosidase): 4.74
- inhibition [7]: < 50%
- pIC50 (Beta-galactosidase): 3.42
- inhibition [11]: < 50%
- pIC50 [9]: 3.00
Structure (SMILES): OC[C@H]1NC[C@H](O)[C@@H]1O [IMINORIBITOL]

- pIC50 (Alpha-glucosidase MAL62): 5.70
Structure (SMILES): OC[C@H]1N[C@H](CO)[C@@H](O)[C@@H]1O

- inhibition [12]: < 50%
- pIC50 (Alpha-glucosidase MAL62): 3.59
- pIC50 [13]: 3.62
Structure (SMILES): OCCN1[C@H](CO)[C@@H](O)[C@H](O)[C@H]1CO

- inhibition (Oryza sativa): < 50%
- inhibition (Saccharomyces cerevisiae [14]): < 50%
- inhibition [4]: < 50%
- inhibition [5]: < 50%
- inhibition [6]: < 50%
- inhibition (Rattus norvegicus): < 50%
- inhibition [15]: < 50%
- inhibition [7]: < 50%
- inhibition [16]: < 50%
- pIC50 [8]: 4.46
- inhibition (Aspergillus niger): < 50%
Structure (SMILES): C[C@H]1N[C@@H](CO)[C@@H](O)[C@H]1O
